Where only a bound is given, the exact number is not on record here.

Consider one molecule from ChEMBL document CHEMBL4402514, “Norepinephrine-Transporter-Targeted and DNA-Co-Targeted Theranostic Guanidines” (J Med Chem, 2020).

For data set [1], the target named is T1, Sodium-dependent noradrenaline transporter (Homo sapiens, UniProt P23975). In words: Substrate activity at NET in human SK-N-SH cells assessed as inhibition of drug uptake by measuring MIBG IC50 incubated for 1 hr in presence of nonradioactive MIBG at 37 degC by filtration based gamma counting method. The data set is classed as cell-based. The method, boiled down:
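This was a cell-suspension competition assay. SK-N-SH cells in suspension were incubated with 125I-guanidine and graded nonradioactive MIBG, and uptake was read by filtration and γ-counting. Runs were done at 37 °C, or at 4 °C after cooling the cells on ice. The MIBG IC50 was estimated from the inhibition curves.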

Data set [2] relates to BE(2)-C. In words: Antiproliferative activity against human BE(2)-C cells assessed as extracellular concentration of 125I required to show 63% inhibition after 1 hr. The data set is classed as cell-based. In short, it runs like this: (§1)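 BE(2)-C cells were treated for 1 h with several IDG concentrations, washed extensively, harvested with trypsin and replated for clonogenic assay. Cellular 125I uptake was measured per cell. D37 (63% kill) was estimated from survival versus extracellular concentration or intracellular content (mBq/cell). Values are average (std error).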

The test system of data set [3] is BE(2)-C. In words: Antitumor activity against human BE(2)-C cells xenografted with NCR nu/nu mouse assessed as doubling time at 8.4 +/- 0.3 mBq administered intratumorally measured up to 7 days (reference value: 2.4 days). The data set is classed as functional. In short, it runs like this:
(§2)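 Athymic Ncr nu/nu female and male mice bearing subcutaneous BE(2)-C xenografts were randomized by lottery into untreated control and treatment groups. Treatment was a single intratumor injection of 8.4 ± 0.3 MBq/mouse. Tumor volumes were followed to day 7 (controls) or day 14. Doubling times were calculated from day 0 to 7 and day 0 to 14. Values are average ± std err.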
(A xenograft is tissue or cells of one species grown in another, often human tumour cells in immunodeficient mice.)

For data set [4], the system named is SK-N-SH. In words: Antiproliferative activity against human SK-N-SH cells assessed as extracellular concentration of 125I required to show 63% inhibition after 24 hrs. In kind it is cell-based. The method, boiled down:
(§3)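 D37 (63% kill) was estimated for SK-N-SH cells treated 24 h with IDG. It is expressed as extracellular (kBq/mL) or intracellular (mBq/cell) 125I. Survival was assessed by trypan blue and clonogenic assays. Values are average (std error).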

The subject of data set [5] is SK-N-SH. In words: Antiproliferative activity against human SK-N-SH cells assessed as intracellular concentration of 125I required to show 63% inhibition after 24 hrs. The data set is classed as cell-based. In short, it runs like this:
as §3

A short description of data set [6]: Drug level in tumor of NCR nu/nu mouse xenografted with human BE(2)-C cells at 0.83 +/- 0.09 MBq administered intratumorally pretreated with 18 umol of BNPP after 24 hrs by gamma counting analysis. The conditions noted are these: in vivo, other. The data set is classed as ADME, tissue-based, Neoplasm. The method, boiled down: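 BE(2)-C xenograft-bearing nude mice were pre-injected with the carboxylesterase inhibitor bis-para-nitrophenylphosphate (9 or 18 μmol). They then received intratumor IDG. Tumor %ID/g was determined at 24 h.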

Data set [7] can be described thus: Stability in EMEM medium assessed as intact compound level incubated for 24 hrs by HPLC analysis. The data set is classed as physicochemical. The conditions noted are these: read-out: Stability. The method, boiled down: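 The compound was incubated 24 h in cell culture medium without cells or with SK-N-SH cells. Intact compound and 125IUdR catabolite were quantified by radio-HPLC on a C18 column at 0.8 mL/min, with a 0–95% CH3CN gradient over 50 min and 95% for 20 min.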

Data set [8] relates to BE(2)-C. The data set can be described thus: Antiproliferative activity against human BE(2)-C cells assessed as intracellular concentration of 125I required to show 63% inhibition after 1 hr. The data set is classed as cell-based. In short, it runs like this: as §1
Data set [9] concerns BE(2)-C. The data set can be described thus: Antitumor activity against human BE(2)-C cells xenografted with NCR nu/nu mouse assessed as tumor volume at 8.4 +/- 0.3 mBq administered intratumorally after 14 days (reference value: […]). In kind it is functional. The method, boiled down:
as §2

Data set [10] in a line: Dissociation constant, pKa of compound. The data set is classed as physicochemical.
The subject of data set [11] is BE(2)-C. The data set can be described thus: Antitumor activity against human BE(2)-C cells xenografted with NCR nu/nu mouse assessed as tumor volume at 8.4 +/- 0.3 mBq administered intratumorally after 7 days. In kind it is functional. The method, boiled down:
as §2

Data set [12] addresses T1, Sodium-dependent noradrenaline transporter. In words: Substrate activity at NET in human SK-N-SH cells assessed as inhibition of drug uptake by measuring MIBG IC50 incubated for 1 hr in presence of nonradioactive MIBG by gamma counting method. In kind it is cell-based. In short, it runs like this: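 Exponentially growing SK-N-SH monolayers (endogenous NET) were exposed for 1 h to 125I-labelled guanidine plus nonradioactive MIBG over a range of concentrations. Cell-associated 125I was counted in a γ-counter, and the MIBG IC50 was estimated.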

A short description of data set [13]: Half life in human serum by HPLC analysis. In kind it is ADME, cell-free. In short, it runs like this:
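Radioiodinated guanidines were incubated in mouse, human or pig serum and analyzed by radio-HPLC on a C18 column at 0.8 mL/min. The gradient was 0–95% CH3CN over 50 min, then 95% for 20 min. Intact compound was fitted to monoexponential degradation to give half-life. Values are average ± std err.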

Data set [14] can be described thus: Drug level in human SK-N-SH cells DNA at 40 +/- 0.5 kBq/mL after 24 hrs by gamma counting method relative to control. In kind it is ADME, cell-based. In short, it runs like this:
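SK-N-SH cells were exposed 1 h to 125I compound (≈39–40 kBq/mL), then washed with nonradioactive medium and PBS. Cells were processed immediately (1 h) or re-incubated in fresh medium for 23 h (24 h). Cytoplasmic, nuclear and DNA fractions were gamma-counted.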

In data set [15] the test system is SK-N-SH. The data set can be described thus: Anticlonogenic activity against human SK-N-SH cells assessed as number of colonies at 40 +/- 0.5 kBq/mL kBq/mL after 1 hr by crystal violet staining based assay. The data set is classed as functional. The method, boiled down: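 SK-N-SH cells exposed for 1 h to 125I-MIBG (39.3 ± 0.3 kBq/mL extracellular) or IDG (40 ± 0.5 kBq/mL). For the 1 h group, cells were washed with nonradioactive medium and PBS, harvested with trypsin and replated for the clonogenic assay. For the 24 h group, cells were washed, given fresh nonradioactive medium and incubated a further 23 h before plating. Colonies were counted.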

Data set [16] is described as follows: Drug uptake in human BE(2)-C cells assessed as level of 125I-incorporation into DNA incubated 1 hr followed by compound washout with non-radioactive medium/PBS and measured after 23 hrs by gamma counting method relative to control. The data set is classed as ADME, cell-based. In short, it runs like this:
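BE(2)-C cells were treated with radioiodinated guanidine for 1 h, washed with nonradioactive medium and PBS. They were processed immediately or returned to the incubator for a further 23 h. 125I in the DNA fraction was gamma-counted. Values are average (n ≥ 3) ± SD.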

Data set [17] is described as follows: Drug uptake in human SK-N-SH cells assessed as level of 125I-incorporation into DNA after 1 hr and followed by compound washout with non-radioactive medium/PBS and measured immediately by gamma counting method relative to control. The data set is classed as ADME, cell-based. In short, it runs like this:
(§4)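 SK-N-SH cells exposed to the 125I-labelled guanidine for 1 h, then washed with nonradioactive medium and PBS. Cells were either processed at once (1 h) or given fresh nonradioactive medium and returned to the incubator for 23 h (24 h). Subcellular fractions (cytoplasm, DNA) were counted by γ-counter. Values are mean and SD, n ≥ 3.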

Data set [18] in a line: Drug uptake in human SK-N-SH cells assessed as level of 125I-incorporation into DNA incubated 1 hr followed by compound washout with non-radioactive medium/PBS and measured after 23 hrs by gamma counting method relative to control. The data set is classed as ADME, cell-based. In short, it runs like this:
as §4

In data set [19] the target is T1, Sodium-dependent noradrenaline transporter. The data set can be described thus: Substrate activity at NET in human BE(2)-C cells assessed as inhibition of drug uptake by measuring MIBG IC50 incubated for 1 hr in presence of nonradioactive MIBG at 4 degC by filtration based gamma counting method. The data set is classed as cell-based.

T1 sequence (P23975 whole entry): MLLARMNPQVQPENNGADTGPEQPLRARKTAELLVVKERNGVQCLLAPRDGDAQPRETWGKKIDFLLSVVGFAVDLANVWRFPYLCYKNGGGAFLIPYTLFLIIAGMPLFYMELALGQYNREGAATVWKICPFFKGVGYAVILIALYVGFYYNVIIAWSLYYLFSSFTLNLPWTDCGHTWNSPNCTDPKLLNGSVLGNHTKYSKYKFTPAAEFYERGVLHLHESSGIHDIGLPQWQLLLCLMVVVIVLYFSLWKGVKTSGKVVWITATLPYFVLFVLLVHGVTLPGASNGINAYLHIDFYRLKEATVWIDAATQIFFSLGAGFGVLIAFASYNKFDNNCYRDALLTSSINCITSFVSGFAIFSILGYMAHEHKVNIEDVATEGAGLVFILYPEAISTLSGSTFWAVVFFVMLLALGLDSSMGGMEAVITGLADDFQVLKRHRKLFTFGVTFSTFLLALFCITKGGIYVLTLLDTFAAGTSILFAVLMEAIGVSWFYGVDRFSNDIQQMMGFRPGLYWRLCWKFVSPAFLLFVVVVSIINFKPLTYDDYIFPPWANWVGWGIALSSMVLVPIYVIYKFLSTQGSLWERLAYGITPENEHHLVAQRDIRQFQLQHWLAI

Consider `N=C(N)NCCCCCC(=O)O[C@H]1C[C@H](n2cc([125I])c(=O)[nH]c2=O)O[C@@H]1CO`, for which the half-maximal inhibitory concentration (IC50) – broadly, the point on the concentration scale where inhibition reaches its midpoint – in data set [1] was determined as 35.2 µM; in data set [12], 76.2 µM; in data set [19], 23.9 µM. In addition, the Activity with BE(2)-C [2] stood at 398 kBq/ml; in the data set on SK-N-SH [4], 15.6 kBq/ml; with SK-N-SH [5], 1.2 mBq; in the data set with BE(2)-C [8], 0.91 mBq; in the data set with BE(2)-C [9], 2.55 cm3; with BE(2)-C [11], 0.54 cm3. The Activity in the data set on SK-N-SH [15] is 163. The Time in the data set with BE(2)-C [3] is 14.9 days. The Drug uptake was 1.66 % ID/g in data set [6]; over 97% in data set [14]; 99% in [16]; 81% in data set [17]; over 97% in data set [18]. The remaining at 24 h in data set [7] was 86%. In addition, the pKa (commonly the pH at which an ionisable group is half protonated) in [10] came out at 12.1. The half-life (usually the time in which the quantity being followed falls by half) in data set [13] was 2.28 h.
